Screening data as filed in PubChem BioAssay.
A selection: hits, their analogues and other compounds. The true share with any hit is near 2.2%.
Hck-Nef inh: inhibitors of Nef-activated human Hck kinase, primary screen, biochemical, Z-Lyte FRET, 384-well, Hck-YEEI; Tyrosine-protein kinase HCK (Homo sapiens), P08631; Recombinant Hck-YEEI plus Nef, Z-Lyte FRET kinase assay; inhibition, % at 20 µM; 220,000 compounds, 0.68% hits; AID 463187, 2010;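 active = Hck-Nef kinase inhibition above about 50%, limit read from the data; inactive = inhibition below that limit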;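 note: 0% = DMSO with Hck plus Nef and 100% = Hck alone without Nef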
RanGTP-Impb inh: inhibitors of RanGTP-importin-beta interaction, primary screen, biochemical, FRET, CFP-Ran, YFP-importin-beta, homogeneous. AID 2216, 2009. Ran GTPase (GTP-bound) - importin-beta complex. cell-free CFP-Ran/YFP-importin-beta FRET ratio. 300,000 compounds, 1.1% hits. inhibition, % (concentration not given with the values);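 active = more than half of the replicate wells show a fall in the fluorescence ratio signal beyond about 16%, limit read from the data, passing the limit was not always enough; inconclusive = exactly half of the replicate wells pass the set limit; inactive = fewer than half of replicates pass the limit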;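 note: 0% = DMSO wells and 100% = Ran loaded with GDP instead of GTP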
eIF4E 4G PPI: eIF4E–eIF4G protein interaction inhibitors, primary screen, biochemical, uHTS, TR-FRET, eIF4GI fragment. TR-FRET eIF4E-eIF4GI(517-606) binding, 2 h. 220,000 compounds, 0.37% hits. inhibition, % at 21.7 µM. AID 782, 2007. Eukaryotic translation initiation factor 4E (Mus musculus) + Eukaryotic translation …;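 active = inhibition above about 30%, limit read from the data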;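 note: 0% = full FRET control wells and 100% = background wells lacking eIF4GI fragment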
Runt-CBFb FRET: inhibitors of RUNX1 Runt–CBFb binding, primary screen, biochemical, FRET, Cerulean-Runt, Venus-CBFb, uHTS. Cerulean-Runt/Venus-CBFb FRET ratio 530/480, 1 h. 220,000 compounds, 0.46% hits. inhibition, % at 20 µM. Runt-related transcription factor 1 (Homo sapiens) + Core-binding factor subunit beta …;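 active = inhibition over about 50% at 20 µM in the single-dose screen, limit read from the data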;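 note: 0% = DMSO wells and 100% = excess unlabeled CBFb competitor control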
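test system = Cerulean-tagged RUNX1 Runt domain (FRET donor) fusion protein | reagent = Venus-CBFb binding partner, 100 nM | incubation = protein complex preformed 1 h, compound exposure 1 h, room temperature, dark | detection = FRET fluorescence | read-out basis = loss of energy transfer signal | controls = 5 µM unlabeled CBFb as full-inhibition high control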
PERK inh: block of dimerizer-induced PERK translation repression, primary screen, PERK inhibitor project, CHO PERK-DD cells, SEAP luminescence, HTS | Eukaryotic translation initiation factor 2-alpha kinase 3 (Homo sapiens), Q9NZJ5 | CHO PERK-DD fusion, SEAP luminescence translation reporter | inhibition, % at 5.6 µM | 220,000 compounds, 0.17% hits;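 active = inhibition above the mean inhibition of all tested compounds plus 3 SD, set separately per screening campaign, cut at about 2.9% in these data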;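 note: PERK kinase domain activated by AP20187 dimerizer at 100 nM; 0% = DMSO with dimerizer and 100% = rapamycin at 8.4 µM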
Target sequence (Q9NZJ5 whole entry, looked up, the tested form may be a part): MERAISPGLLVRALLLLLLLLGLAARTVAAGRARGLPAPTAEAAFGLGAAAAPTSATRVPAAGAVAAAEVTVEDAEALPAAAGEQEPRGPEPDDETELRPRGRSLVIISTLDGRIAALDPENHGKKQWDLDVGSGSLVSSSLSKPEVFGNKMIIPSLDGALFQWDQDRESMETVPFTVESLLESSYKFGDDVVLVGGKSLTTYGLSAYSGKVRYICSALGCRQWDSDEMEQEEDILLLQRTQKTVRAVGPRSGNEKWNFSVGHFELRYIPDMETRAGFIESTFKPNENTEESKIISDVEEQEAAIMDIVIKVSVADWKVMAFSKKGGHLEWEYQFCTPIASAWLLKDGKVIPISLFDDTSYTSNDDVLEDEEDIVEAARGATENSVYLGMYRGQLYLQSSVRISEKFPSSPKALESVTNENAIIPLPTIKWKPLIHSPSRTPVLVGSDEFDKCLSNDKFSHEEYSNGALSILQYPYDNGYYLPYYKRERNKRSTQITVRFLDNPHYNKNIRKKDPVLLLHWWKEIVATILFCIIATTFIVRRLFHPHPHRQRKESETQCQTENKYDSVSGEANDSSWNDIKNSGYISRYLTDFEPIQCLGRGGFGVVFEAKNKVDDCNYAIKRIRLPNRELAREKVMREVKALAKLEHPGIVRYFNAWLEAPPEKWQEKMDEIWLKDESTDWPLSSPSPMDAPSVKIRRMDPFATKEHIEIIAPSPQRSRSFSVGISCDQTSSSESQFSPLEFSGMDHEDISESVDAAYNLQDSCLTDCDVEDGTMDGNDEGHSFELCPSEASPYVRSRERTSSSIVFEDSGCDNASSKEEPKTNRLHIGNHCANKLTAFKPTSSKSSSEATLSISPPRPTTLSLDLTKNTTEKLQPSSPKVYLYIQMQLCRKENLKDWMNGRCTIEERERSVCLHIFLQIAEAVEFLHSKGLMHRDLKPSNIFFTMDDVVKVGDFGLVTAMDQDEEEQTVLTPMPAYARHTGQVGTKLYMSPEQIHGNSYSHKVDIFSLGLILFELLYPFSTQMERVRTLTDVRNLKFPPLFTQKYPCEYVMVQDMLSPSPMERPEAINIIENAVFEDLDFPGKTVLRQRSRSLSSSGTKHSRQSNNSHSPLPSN
Runt-SMMHC FRET: inhibitors of RUNX1 Runt–CBFb-SMMHC binding, primary screen, biochemical, FRET, Cerulean-Runt, Venus-CBFb-SMMHC, uHTS | Runt-related transcription factor 1 (Homo sapiens) + Core-binding factor subunit beta … | Cerulean-Runt/Venus-CBFb-SMMHC FRET ratio 530/480, 1 h | inhibition, % at 20 µM | 220,000 compounds, 0.74% hits | AID 1434, 2008;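 active = mean inhibition across duplicate retests at 20 µM reaching about 50%, limit read from the data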;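 note: 0% = DMSO wells and 100% = wells with excess untagged CBFb-SMMHC; inhibitors lower the FRET ratio by blocking Runt binding to CBFb-SMMHC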
Active calls of the source: *; ? = inconclusive; / = no result shown; [ ] = another dose, or the depositor's remark.

SMILES	Hck-Nef inh	RanGTP-Impb inh	eIF4E 4G PPI	Runt-CBFb FRET	PERK inh	Runt-SMMHC FRET
COc1ccc(-n2c(=S)[nH]c3sc4c(c3c2=O)CCN(C)C4)cc1	3.2	22.6*	1.0	13.7	-0.3	38.8
NC(=O)C12CCCC(Br)(CCC1)C2	16.1	3.9	91.6*	0.6	0.5	-2.4
COC(=O)c1c(C)n(-c2ccccc2)c2ccc(O)cc12	9.0	-2.6	2.8	-0.1	0.3	18.1
COc1ccc(CCNC(=O)c2cc3c(=O)n4ccccc4nc3n(Cc3ccco3)c2=N)cc1OC	/	13.2	/	/	/	/
O=C(c1ccccc1)c1ccc2ccccc2n1	0.6	-1.8	-3.2	-1.9	0.6	0.5
O=C(O)C1Nc2c(O)cc(Cl)c([N+](=O)[O-])c2C2C=CCC12 (stereo not drawn)	69.7*	-8.6	77.6*	18.7	1.2	40.1
CC(C)[C@@H](C(=O)NCC1CCC(C(=O)O)CC1)n1nnc2ccccc2c1=O (stereo partly drawn)	-0.2	-4.5	0.3	0.4	0.9	-0.4
O=C1C2CCCN2C(=S)N1c1ccccc1 (stereo not drawn)	/	2.1	/	/	/	/
CC(=O)Oc1ccc(/C=C(\NC(=O)c2ccco2)C(=O)NCc2ccccc2)cc1	/	5.7	/	/	/	/
COC(=O)C1=C(C)N(Cc2ccc(OC)cc2)C(=O)/C1=C\c1ccco1	4.3	-0.6	1.1	-3.9	0.4	-2.9
COc1ccc(CC(=O)Nc2ccc(NC(=O)c3ccccc3F)cc2)cc1	13.7	0.1	1.6	0.1	0.7	-0.8
CCCOC(=O)CCCN1C(=O)/C(=C2\SC(=S)N(CCCC(=O)OCCC)C2=O)SC1=S	29.1	-0.3	-7.1	2.5	3.4*	-9.5
O=c1nc(N2CCOCC2)ccn1-c1nc(-c2ccccc2)sc1-c1ccccc1	3.9	0.9	7.2	4.1	0.3	-3.8
O=C(O)CC1=C(Nc2ccccc2)C(=O)N(c2ccccc2)C1c1ccc(Br)cc1 (stereo not drawn)	19.3	-4.4	-0.9	-1.3	0.3	-0.8
COCCNC(=S)N1CCN(c2cccc(C(F)(F)F)c2)CC1	19.4	-3.6	-5.4	-0.9	0.7	-6.2
Fc1ccc(Br)cc1C1C=C(c2ccc(Br)cc2)Nc2ncnn21 (stereo not drawn)	0.4	-19.0	-5.7	-3.6	0.3	-6.8
COc1ccc(C2=C/C(=C\c3cccc(OC(C)=O)c3)C(=O)O2)cc1	0.7	42.7*	-5.1	-36.2	0.4	38.7
COc1ccc2nc3c(cc2c1)c(NC(=O)c1cccs1)nn3CC(C)C	40.7	116.1*	1.6	62.3*	-1.9	62.7*
C=CCOc1ccc(C2OC34CCCCC3C(C#N)(C#N)C2(C#N)C(=N)O4)cc1 (stereo not drawn)	1.2	46.0*	0.3	27.3	0.3	50.1*
CCn1cc(C(=O)N2CCOCC2)c(=O)c2cc(S(=O)(=O)N(C)C3CCCCC3)ccc21	-1.5	0.5	3.1	0.5	-0.2	-6.8
Cc1ccc(-n2c(-c3ccccc3)c[n+]3c2CCC3)cc1	17.6	0.1	-1.4	3.8	0.3	0.3
Cc1cccn2c(=O)c3cc(C(=O)NC4CCCC4)c(=N)n(C4CCCCC4)c3nc12	/	174.9*	/	/	/	/
O=C(NN1CCOCC1)c1cnn2c(C(F)F)cc(-c3ccccc3)nc12	9.5	-3.5	1.0	0.0	0.6	-2.3
Cc1ccc(CNC(=O)COc2ccccc2-c2ccccc2)cc1	3.9	-1.7	16.5	-7.3	0.4	-7.8
O=C(Oc1cccccc1=O)c1ccccc1	-1.2	63.1*	2.7	2.7	1.0	-0.5
SMILES	Hck-Nef inh	RanGTP-Impb inh	eIF4E 4G PPI	Runt-CBFb FRET	PERK inh	Runt-SMMHC FRET
O=C(CN1CCOCC1)Nc1ncc(Br)cc1Br	-0.4	2.7	-3.0	1.3	3.2*	-3.2
CC(C)N1CCc2c(sc(NC(=O)c3ccco3)c2C(N)=O)C1	/	101.2*	/	/	/	/
CCOC(=O)c1[nH]c(C)c(C(=O)O)c1C	5.8	/	2.1	-0.9	3.3*	1.2
Cc1ccc(-n2cnc3cc(NCc4cccs4)ccc32)cc1	-0.9	19.1*	19.4	4.8	-0.7	12.0
CCCc1c(C)nc(N2CCN(c3cccc(OC)c3)CC2)[nH]c1=O	/	2.2	/	/	/	/
COC(=O)c1sc(S(=O)(=O)NCc2cccs2)c(C(=O)OC)c1C	7.4	-3.5	-16.9	-3.0	0.1	2.7
CC(=O)C1C(c2ccc(F)cc2)c2c(noc2C)CC1(C)O (stereo not drawn)	9.4	2.7	95.6*	-0.2	0.3	-2.0
Fc1ccc(CSc2nnc3ccc(-c4ccncc4)nn23)cc1	14.6	3.2	-3.6	-0.9	1.2	-1.4
O=C1NC(=S)N/C1=C/c1ccc2ccccc2c1	/	25.8*	/	/	/	/
CCOC(=O)C(C#N)=C1CCN(Cc2ccccc2)CC1	/	51.2*	/	/	/	/
Cn1cc(CN2C[C@H]3CC[C@H]2C3)c(-c2ccccc2F)n1	16.9	3.8	-1.4	-1.9	0.2	-1.6
C[N+]1(CC(=O)NNc2c3ccccc3nc3ccccc23)CCOCC1	18.2	2.4	-0.3	3.7	-0.4	14.2
Cn1c(=O)n(C)c2cc3[nH]cnc3cc21	/	-2.8	/	/	/	/
CCOc1ccc2nc(S(N)(=O)=O)sc2c1	-0.4	6.5	-1.3	0.2	1.4	-6.6
CCOc1ccccc1NC(=O)C(OC(=O)c1ccccc1O)c1ccccc1 (stereo not drawn)	-1.8	-4.4	2.6	0.0	0.2	-0.6
CCOC(=O)C1=C(CS(=O)(=O)c2ccc(Cl)cc2)NC(=O)NC1c1ccc(O)c(OC)c1 (stereo not drawn)	/	0.7	/	/	/	/
CC(C)N1CCc2c(sc(NC(=O)c3ccc4ccccc4c3)c2C(N)=O)C1	/	147.7*	/	/	/	/
